Statin myotox sup – suppressors of statin myotoxicity in C2C12 myotubes, primary screen, cell-based, single point, plate reader | AID 602340, 2012 | C2C12 myotubes + simvastatin, ATP luminescence, 48 h; scaled: DMSO 0, geranylgeraniol control 100 | 330,000 compounds, 0.78% hits | rescue of ATP level, % at 7.49 µM;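 active = mean ATP rescue above about 67%, or every replicate alone reaching that limit, limit read from the data, passing the limit was not always enough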;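 note: myotubes were challenged with 10 µM simvastatin during compound exposure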
Cneo AK release – Cryptococcus neoformans cell lysis inducers, primary screen, AK release luminescence, single concentration; AID 651654, 2012; C. neoformans lysis, adenylate kinase release luminescence, 4 h; normalised: neutral wells 0, clomiphene wells 100; 360,000 compounds, 0.2% hits; lysis activity, % at 15 µM;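 active = mean lysis activity across replicates of at least 80%, whatever share of replicates individually reach that level; inactive = mean lysis activity below 80%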
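Material: C. neoformans cells; Schedule: 4 h static compound exposure, 37 °C, read 1 h post-reagent; Measured by: adenylate kinase release luminescence; Read-out: signal increase indicating cell lysis; Controls: Clomiphene as positive lysis control.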
DENV2 CPE – inhibitors of DENV2 cytopathic effect, primary screen, cell-based, plate reader, single concentration. DENV2-infected cells, cytopathic effect rescue. CPE inhibition, % at 9.99 µM. 350,000 compounds, 1.7% hits; in the data active = CPE inhibition above about 20%, passing the limit was not always enough; tested in BHK-21 cells;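 note: 0% = median of neutral control wells and 100% = median of positive control wells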
PDI turbidity – inhibitors of human PDI, primary screen, biochemical, turbidity, single point, plate reader. Protein disulfide-isomerase (Homo sapiens), P07237. PDI insulin aggregation turbidity, A650, 90 min. inhibition, % at 10 µM. 350,000 compounds, 0.052% hits. AID 588391, 2011;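 active = mean inhibition across replicates of 30% or more, whatever share of single replicates reach that level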
Target sequence (P07237 whole entry, looked up): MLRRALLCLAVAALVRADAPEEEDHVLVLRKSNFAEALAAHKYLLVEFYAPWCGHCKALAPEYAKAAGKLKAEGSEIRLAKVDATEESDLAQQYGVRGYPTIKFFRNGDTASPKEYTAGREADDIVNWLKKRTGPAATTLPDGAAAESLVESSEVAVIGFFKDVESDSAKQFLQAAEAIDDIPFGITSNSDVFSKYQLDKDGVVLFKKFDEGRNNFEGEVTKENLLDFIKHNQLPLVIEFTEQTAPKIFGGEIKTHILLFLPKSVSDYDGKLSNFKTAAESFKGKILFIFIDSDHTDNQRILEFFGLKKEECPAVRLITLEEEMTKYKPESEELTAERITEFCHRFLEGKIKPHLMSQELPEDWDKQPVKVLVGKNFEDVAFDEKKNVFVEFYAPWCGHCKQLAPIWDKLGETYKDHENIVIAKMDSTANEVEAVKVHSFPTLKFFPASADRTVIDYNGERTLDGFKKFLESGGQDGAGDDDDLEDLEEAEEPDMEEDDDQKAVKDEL
ERp5 inh – inhibitors of ERp5-driven insulin aggregation, primary screen, biochemical, turbidity, absorbance 650 nm, single point; AID 651711, 2012; inhibition, % at 9.99 µM; Protein disulfide-isomerase A6 (Homo sapiens), Q15084; 350,000 compounds, 0.05% hits; 90 min;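 active = mean replicate inhibition above about 25%, with every replicate also reaching it, limit read from the data, passing the limit was not always enough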
CFTR F508del cor – F508del CFTR correction, initial screen, CFBE line, single point. CFBE cells, YFP halide quenching; stimulated with forskolin plus potentiator P3; % fluorescence drop versus neutral controls. activity (quench increase), % at 7.58 µM. 350,000 compounds, 0.36% hits. AID 720511, 2013;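 active = mean added fluorescence quench of at least 8% versus neutral control, with both replicates also reaching 8%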;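 note: cells transiently co-express mutant CFTR-F508del with the halide-sensitive YFP; corrector assay measuring rescue of mutant channel to the surface after 24 h compound exposure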
* marks the source's active call; other numbers are inactive results; x = no result shown. A selection: hits, their analogues and other compounds. The true share with any hit is near 2.3%.

SMILES	Statin myotox sup	Cneo AK release	DENV2 CPE	PDI turbidity	ERp5 inh	CFTR F508del cor
CO[C@H]1CN(C)C(=O)c2cc(NC(C)=O)ccc2OC[C@@H](C)N(C(=O)c2cnccn2)C[C@@H]1C	10.8	x	x	x	x	0.1
Cc1noc(C)c1S(=O)(=O)Nc1cccc2c1O[C@@H](CN(C)Cc1ccc(Cl)c(Cl)c1)[C@@H](C)CN([C@@H](C)CO)C2=O	30.2	-0.8	-4.4	x	1.9	0.5
O=C(Cc1cccc(C(F)(F)F)c1)Nc1ccc(S(=O)(=O)N2CCCC2)cc1	0.0	0.6	79.0*	6.3	-0.9	-0.4
O=C(C[C@@H]1C[C@H]2c3cc(NS(=O)(=O)c4ccc(F)cc4)ccc3O[C@H]2[C@@H](CO)O1)NCc1cccnc1	-1.1	x	x	x	x	2.0
C[C@H]1CN([C@@H](C)CO)C(=O)Cc2cc(NC(=O)Cn3cnnn3)ccc2O[C@@H]1CN(C)S(C)(=O)=O	-14.2	-2.0	1.8	x	x	-2.0
CC(C)CC#Cc1ccc2c(c1)O[C@@H](CN(C)Cc1ccccn1)[C@@H](C)CN([C@H](C)CO)S2(=O)=O	8.9	-11.6	-3.0	x	-4.8	x
COc1ccc(S(=O)(=O)N(C)C[C@@H]2Oc3c(NC(=O)CCCCCC(=O)Nc4ccccc4N)cccc3C(=O)N([C@H](C)CO)C[C@@H]2C)cc1	x	x	35.5*	x	3.5	-0.3
C[C@@H]1CCCCO[C@H](CN(C)Cc2ccccc2)[C@@H](C)CN([C@@H](C)CO)C(=O)c2cc(NS(=O)(=O)c3ccc(Cl)cc3)ccc2O1	x	0.6	-12.5	x	-2.0	-0.6
O=C(Nc1ccccc1Cl)NC1(C(=O)N2CCCCC2)CCCCC1	101.1*	-6.4	x	-1.5	x	x
CN(C)CC#Cc1ccc([C@H]2[C@@H](CO)N3CCCCN(S(=O)(=O)c4ccccc4)C[C@@H]23)cc1	12.0	-1.7	44.1*	x	-2.7	1.4
CC1=CC(=O)C2=C(C)CCC3C(C)C(=O)OC3C12 (stereo not given)	-7.9	0.2	21.6*	x	0.7	-0.3
NC(=O)CC(NC(=O)Cc1ccc(Cl)cc1)c1ccc(NCCOc2ccccc2)c([N+](=O)[O-])c1 (stereo not given)	2.1	2.4	5.4	-3.6	-1.9	-0.4
C[C@H](NC(=O)[C@H]1N[C@H]2c3ccc(-c4cccnc4)c(=O)n3C[C@H]2[C@@H]1CO)c1ccccc1	7.0	-1.3	117.0*	x	-5.1	x
CC(=O)NC[C@H]1[C@H](c2ccc(C3=CCCC3)cc2)[C@@H](CO)N1C(=O)NC(C)C	1.4	0.6	-8.3	x	x	0.9
C[C@H](CO)N1C[C@H](C)[C@@H](CN(C)Cc2ccc(-c3ccccc3)cc2)Oc2ccc(NC(=O)Cc3ccccc3)cc2CC1=O	76.1*	-0.4	-8.9	x	2.2	-0.8
C[C@@H]1CCCCO[C@@H](CN(C)Cc2ccccc2)[C@H](C)CN([C@H](C)CO)C(=O)c2cc(N(C)C)ccc2O1	39.9	x	x	x	x	2.7
Cc1ccc(S(=O)(=O)NC(=O)C2(C)CCN2C(=O)c2ccc(C(F)(F)F)nc2C)cc1 (stereo not given)	1.6	0.3	51.4*	19.4	1.6	0.0
COCC(=O)N(C)C[C@H]1Oc2ncc(C#CCC3CCCC3)cc2C(=O)N([C@@H](C)CO)C[C@@H]1C	14.8	-1.8	-3.7	x	-5.9	-2.1
C/C=C/c1ccc([C@H]2[C@@H](CO)N3CCCCN(S(=O)(=O)c4cccc(C)c4)C[C@@H]23)cc1	19.9	5.2	19.0	x	1.6	1.3
CNC[C@@H]1Oc2ccc(NS(=O)(=O)c3ccc(Cl)cc3)cc2C(=O)N([C@H](C)CO)C[C@H]1C	13.2	107.7*	-14.5	x	1.1	0.1
CN1C(=O)c2cc(NC(=O)c3ccccc3)ccc2OC[C@H]2O[C@H](CC(=O)NCC3CC3)CC[C@@H]21	-5.1	-3.6	5.0	x	-3.8	-2.8
O=C(Nc1ccc(F)c(Cl)c1)Nn1cnnc1	-1.4	-12.0	76.1*	-8.2	-6.8	-0.1
Cc1noc(C)c1NC(=O)Nc1ccc2c(c1)C(=O)N([C@H](C)CO)C[C@H](C)[C@@H](CN(C)C(=O)c1ccccc1)OCCCC[C@H](C)O2	x	0.9	0.7	x	1.6	-2.9
C[C@@H]1CN([C@@H](C)CO)C(=O)Cc2cc(NC(=O)CCC(F)(F)F)ccc2O[C@H]1CN(C)Cc1ccc(-c2ccccc2)cc1	27.8	1.7	3.7	x	6.0	-5.4
Cc1nc(N2CCOCC2)c2cc(-c3ccccc3)sc2n1	-3.9	1.9	x	2.8	x	x
SMILES	Statin myotox sup	Cneo AK release	DENV2 CPE	PDI turbidity	ERp5 inh	CFTR F508del cor
O=C1C=C(c2ccccc2)C[C@@H](c2ccc3c(c2)OCO3)C1	7.8	-2.8	-5.7	2.4	6.9	0.0
CC1=Nc2cc(C(=O)NCC3CCCO3)ccc2Sc2ccc(Br)cc21 (stereo not given)	-39.6	0.2	1.6	-1.3	-0.2	13.0*
CC(=O)Nc1ccc(/C=C2\Sc3ccccc3C2=O)cc1	x	x	0.5	-1.7	-6.9	2.5
CCCNC(=O)N1CCC2(CC1)CN(C(=O)CC)[C@H](CO)c1c2c2ccc(OC)cc2n1C	x	x	-1.6	x	5.4	2.2
CC(=O)N1[C@H](CO)[C@H](c2ccc(-c3cccnc3)cc2)[C@H]1CNC(=O)C1CC1	x	x	47.2*	x	10.0	-2.0
O=C(CCC1COc2ccccc2O1)Nc1ccccn1 (stereo not given)	155.5*	-2.8	x	-0.1	x	x
COc1cccc(S(=O)(=O)N(C)C[C@@H]2Oc3cc(C#CCC(C)C)ccc3S(=O)(=O)N([C@@H](C)CO)C[C@H]2C)c1	-39.0	3.9	17.0	x	2.4	0.0
COCC(=O)N(C)C[C@@H]1Oc2ncc(C#CC3(O)CCCC3)cc2C(=O)N([C@@H](C)CO)C[C@H]1C	-1.4	-4.4	40.9*	x	0.7	1.3
C[C@@H]1CN([C@@H](C)CO)C(=O)Cc2cc(NC(=O)Nc3ccccc3)ccc2O[C@H]1CN(C)S(=O)(=O)c1cccs1	9.2	2.0	24.7*	x	0.8	0.2
COc1cccc(NC(=O)N2CC3(C2)[C@H](c2ccccc2)[C@H](CO)N3C(=O)C2CCCC2)c1	x	x	-9.9	x	-4.7	1.2
CC(=O)NC[C@@H]1[C@@H](c2ccc(C3=CCCC3)cc2)[C@@H](CO)N1C(=O)NC(C)C	-8.0	112.4*	5.3	x	x	0.6
CCC(=O)Nc1ccc2c(c1)C(=O)N(C)[C@H]1CC[C@@H](CC(=O)NCC3CC3)O[C@@H]1CO2	1.1	-2.4	-5.1	x	78.1*	-0.7

Bioassay records (PubChem BioAssay)
